Data from ChEMBL document CHEMBL1153843, “Synthesis and biological evaluation of novel luteolin derivatives as antibacterial agents” (2009).
Values after ≈ are worked out from the molar mass of the structure shown.

What was measured:
Assay type in all cases: functional
Bacillus subtilis = assay: Antibacterial activity against Bacillus subtilis after 24 hrs by MTT method
Method in brief: (§1)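 MIC by broth microdilution in MH medium, with MTT colorimetric read-out. Compounds come from a 50 mg/mL DMSO stock and are serially diluted in the plates. Inoculum is about 10⁵ cfu/mL, incubated at 37 °C for 24 h. The MIC is first read visually. MTT at 2 mg/mL in PBS (0.01 mol/L, pH 7.4) is then added, with a further 4–5 h at room temperature.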

Staphylococcus aureus = assay: Antibacterial activity against Staphylococcus aureus after 24 hrs by MTT method; method in brief: as §1
Pseudomonas fluorescens = assay: Antibacterial activity against Pseudomonas fluorescens after 24 hrs by MTT method; method in brief: as §1
Escherichia coli = assay: Antibacterial activity against Escherichia coli after 24 hrs by MTT method; method in brief: as §1

MIC (Bacillus subtilis) [µg/mL] | MIC (Staphylococcus aureus) [µg/mL] | MIC (Pseudomonas fluorescens) [µg/mL] | MIC (Escherichia coli) [µg/mL] | SMILES
6.25 (≈ 14.3 µM) | 12.5 (≈ 28.6 µM) | 12.5 (≈ 28.6 µM) | 25 (≈ 57.1 µM) | O=c1cc(-c2ccc3c(c2)OCCO3)oc2cc(OCCNC3CCCCC3)cc(O)c12
3.12 (≈ 7.02 µM) | 6.25 (≈ 14 µM) | 6.25 (≈ 14 µM) | 12.5 (≈ 28.1 µM) | O=c1cc(-c2ccc3c(c2)OCCO3)oc2cc(OCCNCc3ccccc3)cc(O)c12
6.25 (≈ 14.8 µM) | 12.5 (≈ 29.5 µM) | 12.5 (≈ 29.5 µM) | 12.5 (≈ 29.5 µM) | O=c1cc(-c2ccc3c(c2)OCCO3)oc2cc(OCCN3CCCCC3)cc(O)c12
6.25 (≈ 14.7 µM) | 12.5 (≈ 29.4 µM) | 6.25 (≈ 14.7 µM) | 12.5 (≈ 29.4 µM) | O=c1cc(-c2ccc3c(c2)OCCO3)oc2cc(OCCN3CCNCC3)cc(O)c12
12.5 (≈ 29.8 µM) | 25 (≈ 59.6 µM) | 12.5 (≈ 29.8 µM) | 25 (≈ 59.6 µM) | O=c1cc(-c2ccc3c(c2)OCCO3)oc2cc(OCCBr)cc(O)c12
12.5 (≈ 30.4 µM) | 25 (≈ 60.8 µM) | 12.5 (≈ 30.4 µM) | 25 (≈ 60.8 µM) | CCN(CC)CCOc1cc(O)c2c(=O)cc(-c3ccc4c(c3)OCCO4)oc2c1
12.5 (≈ 28.4 µM) | 12.5 (≈ 28.4 µM) | 6.25 (≈ 14.2 µM) | 25 (≈ 56.9 µM) | CCCN(CCC)CCOc1cc(O)c2c(=O)cc(-c3ccc4c(c3)OCCO4)oc2c1
6.25 (≈ 14.3 µM) | 12.5 (≈ 28.5 µM) | 6.25 (≈ 14.3 µM) | 12.5 (≈ 28.5 µM) | CN1CCN(CCOc2cc(O)c3c(=O)cc(-c4ccc5c(c4)OCCO5)oc3c2)CC1
12.5 (≈ 30.4 µM) | 25 (≈ 60.8 µM) | 6.25 (≈ 15.2 µM) | 25 (≈ 60.8 µM) | CCCCNCCOc1cc(O)c2c(=O)cc(-c3ccc4c(c3)OCCO4)oc2c1
12.5 (≈ 30.4 µM) | 25 (≈ 60.8 µM) | 12.5 (≈ 30.4 µM) | 25 (≈ 60.8 µM) | CC(C)CNCCOc1cc(O)c2c(=O)cc(-c3ccc4c(c3)OCCO4)oc2c1
12.5 (≈ 31.3 µM) | 25 (≈ 62.6 µM) | 6.25 (≈ 15.6 µM) | 25 (≈ 62.6 µM) | O=c1cc(-c2ccc3c(c2)OCCO3)oc2cc(OCCNCCO)cc(O)c12
3.12 (≈ 7.35 µM) | 6.25 (≈ 14.7 µM) | 6.25 (≈ 14.7 µM) | 12.5 (≈ 29.4 µM) | O=c1cc(-c2ccc3c(c2)OCCO3)oc2cc(OCCN3CCOCC3)cc(O)c12
1.56 (≈ 3.33 µM) | 6.25 (≈ 13.3 µM) | 3.12 (≈ 6.67 µM) | 12.5 (≈ 26.7 µM) | O=c1cc(-c2ccc3c(c2)OCCO3)oc2cc(OCCNCCN3CCOCC3)cc(O)c12
1.56 (≈ 3.24 µM) | 3.12 (≈ 6.48 µM) | 3.12 (≈ 6.48 µM) | 6.25 (≈ 13 µM) | O=c1cc(-c2ccc3c(c2)OCCO3)oc2cc(OCCNCCCN3CCOCC3)cc(O)c12
6.25 (≈ 15.3 µM) | 12.5 (≈ 30.5 µM) | 12.5 (≈ 30.5 µM) | 12.5 (≈ 30.5 µM) | O=c1cc(-c2ccc3c(c2)OCCO3)oc2cc(OCCN3CCCC3)cc(O)c12
12.5 (≈ 40 µM) | 25 (≈ 80.1 µM) | 12.5 (≈ 40 µM) | 50 (≈ 160 µM) | O=c1cc(-c2ccc3c(c2)OCCO3)oc2cc(O)cc(O)c12
1.56 (≈ 3.37 µM) | 3.12 (≈ 6.74 µM) | 6.25 (≈ 13.5 µM) | 12.5 (≈ 27 µM) | O=c1cc(-c2ccc3c(c2)OCCO3)oc2cc(OCCNCc3ccc(F)cc3)cc(O)c12
6.25 (≈ 14.8 µM) | 12.5 (≈ 29.5 µM) | 12.5 (≈ 29.5 µM) | 25 (≈ 59 µM) | O=c1cc(-c2ccc3c(c2)OCCO3)oc2cc(OCCNC3CCCC3)cc(O)c12
12.5 (≈ 31.5 µM) | 25 (≈ 62.9 µM) | 12.5 (≈ 31.5 µM) | 25 (≈ 62.9 µM) | CCCNCCOc1cc(O)c2c(=O)cc(-c3ccc4c(c3)OCCO4)oc2c1
0.39 (≈ 0.807 µM) | 1.56 (≈ 3.23 µM) | 3.12 (≈ 6.46 µM) | 3.12 (≈ 6.46 µM) | NC[C@H]1O[C@H](O[C@H]2[C@H](O)[C@@H](O[C@H]3O[C@H](CO)[C@@H](O)[C@H](N)[C@H]3O)[C@H](N)C[C@@H]2N)[C@H](N)[C@@H](O)[C@@H]1O [BEKANAMYCIN]
1.56 (≈ 4.67 µM) | 1.56 (≈ 4.67 µM) | 6.25 (≈ 18.7 µM) | 6.25 (≈ 18.7 µM) | CC1(C)S[C@@H]2[C@H](NC(=O)Cc3ccccc3)C(=O)N2[C@H]1C(=O)O [PENICILLIN G]

SMILES | MIC (Bacillus subtilis) [µg/mL] | MIC (Staphylococcus aureus) [µg/mL] | MIC (Pseudomonas fluorescens) [µg/mL] | MIC (Escherichia coli) [µg/mL]
O=c1cc(-c2ccc(O)c(O)c2)oc2cc(O)cc(O)c12 [LUTEOLIN] | 25 (≈ 87.3 µM) | 50 (≈ 175 µM) | 25 (≈ 87.3 µM) | 50 (≈ 175 µM)
